Screening results as filed in PubChem BioAssay.
FLuc act counter – affects firefly luciferase, flagging false hits in luciferase stimulation screens | P08659 | ATPlite luciferase biochemical, luminescence, 10 min; 0 = ATP-free wells, 1 = DMSO control | activation factor at 10 µM | 200,000 tested, under 10 active;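 active = luciferase activation factor, scaled between plate controls, of at least 2 with compound at 10 µM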
Target sequence (P08659 whole entry, looked up): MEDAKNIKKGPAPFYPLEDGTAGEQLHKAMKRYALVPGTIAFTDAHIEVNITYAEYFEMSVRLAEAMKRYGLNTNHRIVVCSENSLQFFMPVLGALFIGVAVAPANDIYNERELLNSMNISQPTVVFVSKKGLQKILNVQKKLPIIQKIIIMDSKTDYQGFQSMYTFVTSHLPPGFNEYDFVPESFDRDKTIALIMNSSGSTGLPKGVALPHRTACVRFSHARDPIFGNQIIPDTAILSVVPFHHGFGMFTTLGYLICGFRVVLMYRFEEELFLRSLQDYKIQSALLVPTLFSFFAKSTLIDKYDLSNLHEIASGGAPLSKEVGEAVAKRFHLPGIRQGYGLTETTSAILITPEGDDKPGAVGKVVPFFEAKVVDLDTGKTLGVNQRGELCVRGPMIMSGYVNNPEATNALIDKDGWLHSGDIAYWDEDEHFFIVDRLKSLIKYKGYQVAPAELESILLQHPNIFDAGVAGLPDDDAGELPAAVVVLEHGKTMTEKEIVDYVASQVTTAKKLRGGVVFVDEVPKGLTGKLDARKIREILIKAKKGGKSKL
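Assay system – cell-free luciferase reagent · Medium – PBS-based ATP solution · Dosing – test compounds dosed from 2 mM stocks in 100% DMSO · Timing – 10 min, room temperature · Technique – light output (luminescence) · Measure – luminescence gain marking luciferase activators · Controls – No-ATP low control, compound-free enzyme-plus-ATP high control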
FLuc inh counter – Photinus pyralis luciferase inhibition counter-screen. P08659. ATPLite firefly luciferase biochemical luminescence, 10 min. inhibition, % at 10 µM. hit rate 1.5% among 200,000;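 active = inhibition above about 50% when tested at 10 µM, limit read from the data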
Pf gamet viab – inhibitors of late stage P. falciparum gametocyte viability | AID 743093 | P. falciparum stage V gametocytes, ATP luminescence, 24 h | hit rate 0.065% among 150,000 | inhibition, % at 10.9 µM;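 active = inhibition above the mean plus 3 SD of compounds within the control limits, set per campaign, cut at about 38% in these data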
NF-kB neuron act – NF-kB expression increase, human neuronal cells; NF-kB reporter expression; active compounds read high; fold change at 12.5 µM; hit rate 1.6% among 190,000; AID 1239; in the data active = fold change above about 3.3
STAT1 act – increases IFN-gamma driven STAT1 reporter signal. NIH 3T3 STAT1-luciferase reporter, luminescence; 100% = IFN-gamma alone, no compound. activation (% of control), % at 5.5 µM. hit rate 2.6% among 200,000. AID 932;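 active = activation above the screen-wide mean activation plus 3 SD, cut at about 130% in these data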
APP 5'UTR act – activates APP 5'UTR luciferase reporter. SH-SY5Y APP 5'UTR luciferase reporter, luminescence; zero percent = DMSO vehicle wells. activation, % at 2 µM. hit rate 1% among 190,000. AID 1276;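 active = activation above a set limit, based on mean plus 3 SD of controls, cut at about 140% in these data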
Numbers stand for hits; 0 = inactive; - = not tested or not shown. Most compounds without a hit are left out; they make up all but 3.5% or so of the library.

SMILES	FLuc act counter	FLuc inh counter	Pf gamet viab	NF-kB neuron act	STAT1 act	APP 5'UTR act
O=C1CCc2cc(S(=O)(=O)NC(Cc3ccccc3)C(=O)N3CCN(c4ccccn4)CC3)ccc2N1 (centres undefined)	0	0	0	0	0	0
CC/C(=N/NC(=O)c1ccc(Br)o1)c1ccc(Cl)cc1	0	0	-	0	130.8	0
CCCCCCNC(=O)Nc1ccccc1	0	0	-	0	0	0
CC(=O)N1N=C(c2ccncc2)OC12CCCC2	0	0	-	0	0	0
Nc1ccc(Nc2nc(-c3cc4ccccc4oc3=O)cs2)cc1	0	0	0	8.98	144.2	0
O=C1NC(=O)c2cc(NC(=O)C3CCCCC3)ccc21	0	0	0	0	0	0
O=C(O)CC/C(=N/NC(=O)c1cn(-c2ccccc2)nc1-c1ccccc1)C(=O)O	0	0	-	0	0	0
O=C(CN(Cc1ccc(F)cc1)S(=O)(=O)c1ccc(S(=O)(=O)N2CCOCC2)cc1)Nc1ccccc1	0	0	0	0	0	0
Oc1ccccc1-c1cc(-c2ccccc2Cl)[nH]n1	0	0	-	8.7	0	231
COCc1nc2sc3c(c2c(=O)[nH]1)CCCC3	0	0	-	0	0	0
Cn1c(C23CC4CC(CC(C4)C2)C3)n[nH]c1=S	0	0	0	0	0	0
O=C(Nc1nccs1)c1cncc(Br)c1	0	0	-	0	143	0
CCN(CC)C(=O)c1sc(NC(=O)c2ccoc2C)c(C(=O)OC)c1C	0	0	-	0	0	0
O=C(O)CCn1nnc2ccccc21	-	-	0	-	-	-
CC(C)NC(=O)NNC(=O)c1cc(COc2cc(Cl)cc(Cl)c2)on1	-	-	0	-	-	-
COc1ccc(/C=C/c2nc3ccccc3n2C)cc1	0	97	-	0	0	0
OC1=C(O)c2nc3cc(F)ccc3nc21	-	-	0	-	-	-
CCn1cnc2cc(NCc3ccncc3)ccc21	0	0	-	0	0	0
CCOc1ccc(OCCOCCOc2ccccc2Cl)cc1	0	0	0	0	0	0
COc1ccc(-c2nn(-c3ccccc3)cc2C(=O)O)cc1OC	0	82	0	0	0	0
CNc1nnc(-c2cc3ccccc3oc2=O)s1	0	0	0	0	142.7	0
CC(=O)OC(C(=O)Nc1ccccc1C)C(OC(C)=O)C(OC(C)=O)C(OC(C)=O)C(=O)Nc1ccccc1C (centres undefined)	-	-	-	-	0	0
O=c1c2ccccc2n2nnnc2n1-c1ccccc1	0	0	0	0	0	0
Cc1ccccc1C(=O)Nc1ccc2c(c1)OCCO2	-	-	0	-	-	-
O=C(Nc1ccccc1N1CCOCC1)C1CCN(S(=O)(=O)c2ccccc2F)CC1	0	0	-	0	0	0
SMILES	FLuc act counter	FLuc inh counter	Pf gamet viab	NF-kB neuron act	STAT1 act	APP 5'UTR act
Cc1cccc2c(=O)c(C(=O)NCc3cccs3)c[nH]c12	-	-	0	-	135.5	0
COc1ccc(N(CC(=O)NCCc2ccc(Cl)cc2)S(=O)(=O)c2c(C)[nH]c(=O)[nH]c2=O)cc1	0	0	0	0	0	0
CC(C)OCCCNc1ncnc2c1cnn2-c1ccccc1	0	74	0	6	0	194
O=C(Nc1nc(-c2ccc(-c3ccccc3)cc2)cs1)C1=COCCO1	0	0	0	0	0	0
COC(=O)c1ccc(COc2cc(O)c3c(c2)OC(C)(C)CC3=O)cc1	0	0	-	0	0	0
Cc1occc1C(=O)Nc1ccc2c(c1)OCCO2	0	0	0	0	131.1	0
Cc1ccc(-c2cc3ccccc3nc2N2CCCC2)cc1	0	0	-	0	0	0
Cc1ccccc1C(=O)N/N=C/c1ccsc1C	0	0	0	0	133	0
c1cn2c(NC3CCCC3)c(-c3ccc(N4CCOCC4)cc3)nc2cn1	0	81	-	0	-	0
COCCn1c(C)cc(C2=NNC(=Nc3ccc(OC)cc3)SC2)c1C	0	0	-	0	0	0
CNc1nnc(-c2ccncc2)s1	0	0	-	0	0	0
CC1CCCN(c2ccc(C(=O)NCc3ccccc3)cn2)C1 (centres undefined)	0	0	-	0	137	0
Cc1nn2cc(-c3ccc(Cl)cc3)cnc2c1Cl	0	0	0	3.4	140	155
Cc1ccc(-c2nc3ccccn3c2C=O)cc1	0	50	0	0	132	0
O=c1oc2ccccc2cc1-c1nc(-c2cccs2)cs1	0	0	0	0	0	-
Cc1cccc(-n2ncc3c(NCCN4CCOCC4)ncnc32)c1	0	0	0	0	0	0
C=CCC(O)(CC=C)CNC(=O)c1ccc(OC)c(OC2CCN(C(C)=O)CC2)c1	-	-	0	-	-	-
Clc1ccc2nc(N3CCN(c4ccccc4)CC3)sc2c1	0	0	-	3.5	137	0
COC(=O)c1cc(-c2c(C)nn(-c3ccccc3)c2C)n[nH]1	0	0	0	5.94	0	0
O=C(NCCc1ccccc1)c1ccc([N+](=O)[O-])cc1	0	66.0	-	4.29	0	151.5
CCOc1cc(CNCC2CCCO2)cc(Br)c1OCC(N)=O (centres undefined)	0	0	0	0	0	0
S=c1[nH]nc(-c2ccccc2)n1/N=C/c1ccc(-c2ccccc2Cl)o1	0	0	0	4.5	0	0
c1ccc(Sc2ncnc3c2oc2ccccc23)nc1	0	0	0	0	132	0
CCOC(=O)Cc1cc(=O)n2[nH]c(-c3ccc(Cl)cc3)cc2n1	0	57	-	0	0	0
O=C1NC2(CCCCC2)C(=O)N1/N=C/c1ccccc1Br	0	0	0	0	130.7	0
SMILES	FLuc act counter	FLuc inh counter	Pf gamet viab	NF-kB neuron act	STAT1 act	APP 5'UTR act
O=C(Cc1cccc(NC(=O)C2CCCN(C(=O)CCc3ccccc3)C2)c1)Nc1cccc(C(=O)N2CCCC2)c1 (centres undefined)	-	-	0	-	-	-
Cc1cccnc1NC(=S)NC(=O)c1cccs1	0	71	-	5	174	198
CC1(C)CC(=O)C(C=Nc2ccccc2C(=O)O)=C(O)C1	0	0	0	0	0	0
Cc1ccc(Nc2nnc(SC3CCOC3=O)s2)cc1 (centres undefined)	0	0	0	0	0	0
C/C(=N/NC(=O)c1cc(C2CC2)[nH]n1)c1cccs1	0	84	0	0	0	0
COc1ccc(-n2c(-c3ccc(Br)cc3)c[n+]3c2SC(C)C3)cc1 (centres undefined)	0	0	0	0	0	0
COc1ccc(N2C(=O)[C@@H]3[C@H](C2=O)[C@H]2c4ccccc4C=CN2[C@@H]3C(C)=O)cc1	0	0	0	0	0	0
